# In ChEMBL document CHEMBL3102781, “Synthesis and activity of substituted heteroaromatics as positive allosteric modulators for α4β2α5 nicotinic acetylcholine receptors” (Bioorg Med Chem Lett, 2014):
# pEC50: −log10 of the molar value. Active and inactive are the calls of the source. No cut-off for these calls is given here.
# Columns and labels:
# [1] = target: T1, Nicotinic acetylcholine receptor alpha4/beta2/alpha5 (Homo sapiens) (UniProt P17787+P43681+P30532); experiment: Agonist activity at human alpha4beta2alpha5 nACHR expressed in HEK-tsA201 cells by fluorometric analysis; format: cell-based
# [2] = target: T1, Nicotinic acetylcholine receptor alpha4/beta2/alpha5 (Homo sapiens); experiment: Positive allosteric modulation of human alpha4beta2alpha5 nACHR expressed in HEK-tsA201 cells assessed as potentiation of nicotine-induced current at 1 uM preincubated for 15 mins followed by nicotine-treatment by fluorometric analysis; format: cell-based
# In short: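 In human α4β2α5 AChR HEK tsA201 cells (200,000/well, 20 h at 29 °C before testing), compound was added 15 min before nicotine. Potentiation of the nicotine response was read by membrane-potential fluorescence on a FLEXstation, with 3–4 wells averaged per point.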
# [3] = target: Nicotinic acetylcholine receptor alpha4/beta2/alpha5 (Homo sapiens, UniProt P17787+P30532+P43681); experiment: Positive allosteric modulation of human alpha4beta2alpha5 nACHR expressed in HEK-tsA201 cells assessed as potentiation of nicotine-induced current preincubated for 15 mins followed by nicotine-treatment by fluorometric analysis; format: cell-based
# In short: (§1)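 Human AChR subtypes were stably expressed in HEK tsA201 cells grown in DMEM with 10% FBS at 37 °C. Plating was 150,000/well for lines without α5 and 200,000/well for α5 lines, on poly-D-lysine plates. β2-containing lines were incubated 20 h at 29 °C before testing. Serial dilutions of compound were added 15 min before nicotine. Membrane-potential fluorescence was read on a FLEXstation, with 3–4 wells per point and a Hill equation fit.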
# [4] = target: T1, Nicotinic acetylcholine receptor alpha4/beta2/alpha5 (Homo sapiens); experiment: Positive allosteric modulation of human alpha4beta2alpha5 nACHR expressed in HEK-tsA201 cells assessed as potentiation of nicotine-induced current preincubated for 15 mins followed by nicotine-treatment by fluorometric analysis relative to NS9283; format: cell-based; in short: as §1
# Mus musculus [5] = experiment: Oral bioavailability in mouse at 2 mg/kg; format: ADME, organism-based; conditions: in vivo
# In short: (§2)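 Mouse pharmacokinetics. Each compound was dosed 1 mg/kg IV and 2 mg/kg PO. From these the following were derived: clearance, half-life, PO AUC, PO Cmax, volume of distribution and oral bioavailability (F%).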
# [6] = target: T2, Neuronal acetylcholine receptor; alpha4/beta2 (Homo sapiens, UniProt P17787+P43681); experiment: Positive allosteric modulation of human alpha4beta2 nACHR expressed in HEK-tsA201 cells assessed as potentiation of nicotine-induced current preincubated for 15 mins followed by nicotine-treatment by fluorometric analysis; format: cell-based; in short: as §1
# [7] = Half life in mouse at 1 mg/kg, iv and 2 mg/kg, po; format: ADME, organism-based; conditions: in vivo; in short: as §2
# [8] = target: Nicotinic acetylcholine receptor alpha3/beta4/alpha5 (Homo sapiens) (UniProt P30926+P32297+P30532); experiment: Positive allosteric modulation of human alpha3beta4alpha5 nACHR expressed in HEK-tsA201 cells assessed as potentiation of nicotine-induced current preincubated for 15 mins followed by nicotine-treatment by fluorometric analysis; format: cell-based; in short: as §1
# [9] = target: Nicotinic acetylcholine receptor alpha3/beta2/alpha5 (Homo sapiens) (UniProt P17787+P32297+P30532); experiment: Positive allosteric modulation of human alpha3beta2alpha5 nACHR expressed in HEK-tsA201 cells assessed as potentiation of nicotine-induced current preincubated for 15 mins followed by nicotine-treatment by fluorometric analysis; format: cell-based; in short: as §1
# Mus musculus [10] = experiment: Volume of distribution in mouse at 1 mg/kg, iv and 2 mg/kg, po; format: ADME, organism-based; conditions: in vivo; in short: as §2
# [11] = Cmax in mouse at 2 mg/kg, po; format: ADME, organism-based; parameters: dose 2 mg/kg, route oral; conditions: in vivo; in short: as §2
# [12] = Drug uptake in mouse brain at 10 mg/kg, ip after 2 hrs; format: ADME, organism-based; parameters: dose 10 mg/kg, route intraperitoneal; conditions: read-out: Drug uptake
# In short: (§3)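 Mice were given 10 mg/kg by intraperitoneal injection. Plasma and brain drug levels were measured 2 h after dosing.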
# [13] = target: Neuronal acetylcholine receptor; alpha3/beta4 (Homo sapiens) (UniProt P30926+P32297); experiment: Positive allosteric modulation of human alpha3beta4 nACHR expressed in HEK-tsA201 cells assessed as potentiation of nicotine-induced current preincubated for 15 mins followed by nicotine-treatment by fluorometric analysis; format: cell-based; in short: as §1
# Mus musculus [14] = experiment: AUC in mouse at 2 mg/kg, po; format: ADME, organism-based, Plasma; parameters: dose 2 mg/kg, route oral; conditions: in vivo; in short: as §2
# [15] = target: Neuronal acetylcholine receptor; alpha3/beta2 (Homo sapiens) (UniProt P17787+P32297); experiment: Positive allosteric modulation of human alpha3beta2 nACHR expressed in HEK-tsA201 cells assessed as potentiation of nicotine-induced current preincubated for 15 mins followed by nicotine-treatment by fluorometric analysis; format: cell-based; in short: as §1
# [16] = Plasma concentration in mouse at 10 mg/kg, ip after 2 hrs; format: ADME, organism-based; parameters: dose 10 mg/kg, route intraperitoneal; in short: as §3
# [17] = target: T2, Neuronal acetylcholine receptor; alpha4/beta2; experiment: Positive allosteric modulation of alpha4beta2 nACHR (unknown origin); format: protein-complex assay
# Sequence of Nicotinic acetylcholine receptor alpha4/beta2/alpha5 (P17787 whole entry): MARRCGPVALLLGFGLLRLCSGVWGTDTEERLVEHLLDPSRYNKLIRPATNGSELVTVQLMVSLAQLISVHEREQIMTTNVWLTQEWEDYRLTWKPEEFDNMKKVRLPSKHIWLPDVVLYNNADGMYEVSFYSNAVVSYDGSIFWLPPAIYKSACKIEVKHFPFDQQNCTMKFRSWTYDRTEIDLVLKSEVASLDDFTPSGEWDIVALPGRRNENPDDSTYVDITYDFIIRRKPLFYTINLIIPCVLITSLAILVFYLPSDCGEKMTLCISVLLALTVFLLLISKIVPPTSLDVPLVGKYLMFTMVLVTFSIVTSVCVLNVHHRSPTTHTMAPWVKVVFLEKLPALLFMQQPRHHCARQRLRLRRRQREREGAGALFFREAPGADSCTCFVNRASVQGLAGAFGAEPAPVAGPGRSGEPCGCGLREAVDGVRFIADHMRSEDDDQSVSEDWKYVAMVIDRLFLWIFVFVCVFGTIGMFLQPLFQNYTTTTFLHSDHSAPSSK
# Sequence of Nicotinic acetylcholine receptor alpha4/beta2/alpha5 (P43681 whole entry): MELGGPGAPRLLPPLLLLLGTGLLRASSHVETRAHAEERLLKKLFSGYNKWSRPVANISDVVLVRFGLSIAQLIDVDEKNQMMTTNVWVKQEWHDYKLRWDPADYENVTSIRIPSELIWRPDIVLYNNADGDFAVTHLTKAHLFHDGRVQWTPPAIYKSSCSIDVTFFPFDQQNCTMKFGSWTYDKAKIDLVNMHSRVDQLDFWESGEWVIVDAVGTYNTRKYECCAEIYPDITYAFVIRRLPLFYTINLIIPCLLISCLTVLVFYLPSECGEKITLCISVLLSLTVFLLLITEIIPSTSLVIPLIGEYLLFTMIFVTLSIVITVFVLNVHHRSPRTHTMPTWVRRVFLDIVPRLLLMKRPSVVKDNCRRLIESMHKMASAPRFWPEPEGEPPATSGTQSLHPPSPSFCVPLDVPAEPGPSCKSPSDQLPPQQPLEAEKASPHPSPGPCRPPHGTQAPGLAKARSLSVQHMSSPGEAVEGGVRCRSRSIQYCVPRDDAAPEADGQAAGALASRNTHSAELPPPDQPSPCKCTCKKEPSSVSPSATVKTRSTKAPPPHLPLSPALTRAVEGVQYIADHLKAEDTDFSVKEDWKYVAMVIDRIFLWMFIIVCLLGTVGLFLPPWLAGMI
# Sequence of Nicotinic acetylcholine receptor alpha4/beta2/alpha5 (P30532 whole entry): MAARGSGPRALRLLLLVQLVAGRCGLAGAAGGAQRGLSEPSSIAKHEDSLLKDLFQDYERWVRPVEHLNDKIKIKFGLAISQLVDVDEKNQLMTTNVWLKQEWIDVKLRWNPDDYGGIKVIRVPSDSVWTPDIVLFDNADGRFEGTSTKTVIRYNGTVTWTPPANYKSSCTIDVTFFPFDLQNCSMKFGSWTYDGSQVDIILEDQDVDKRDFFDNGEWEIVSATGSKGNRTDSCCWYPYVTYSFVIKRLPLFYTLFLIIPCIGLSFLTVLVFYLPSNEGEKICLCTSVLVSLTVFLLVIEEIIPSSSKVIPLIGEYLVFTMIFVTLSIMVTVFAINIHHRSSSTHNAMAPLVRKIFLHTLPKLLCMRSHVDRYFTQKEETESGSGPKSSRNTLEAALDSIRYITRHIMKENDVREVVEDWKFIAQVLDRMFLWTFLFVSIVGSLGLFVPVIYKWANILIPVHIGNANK
# T2 sequence (P17787 whole entry): as the sequence (P17787 whole entry) above
# T2 sequence (P43681 whole entry): as the sequence (P43681 whole entry) above
Compound,Activity [1],Activity [2],also measured
N#Cc1cccc(-c2cn(-c3cccnc3)cn2)c1,inactive,inactive,
Clc1cc(Cl)cc(-n2nnc(-c3cccnc3)n2)c1,inactive,inactive,
N#Cc1cccc(-n2cnc(-c3cccnc3)c2)c1,inactive,inactive,
N#Cc1cccc(-n2nnc(-c3ccccn3)n2)c1,inactive,inactive,
N#Cc1cccc(-n2cc(-c3cccnc3)cn2)c1,inactive,inactive,
N#Cc1cccc(-c2ncn(-c3cccnc3)n2)c1,inactive,inactive,
N#Cc1cccc(-n2nnc(-c3cnccc3Cl)n2)c1,inactive,inactive,
N#Cc1cccc(-c2ccn(-c3cccnc3)n2)c1,inactive,inactive,
Clc1ccccc1-n1nnc(-c2cccnc2)n1,inactive,inactive,
N#Cc1cccc(-n2nnc(-c3ccc(Cl)nc3)n2)c1,inactive,inactive,
Cc1ccc(-n2nnc(-c3cccnc3)n2)cc1C#N,inactive,inactive,
N#Cc1cccc(-n2ccc(-c3cccnc3)n2)c1,inactive,inactive,
N#Cc1cccc(-n2nnc(-c3cccnc3Cl)n2)c1,inactive,inactive,
C[n+]1cccc(-c2nnn(-c3cccc(C#N)c3)n2)c1,inactive,inactive,
N#Cc1cccc(-n2nnc(-c3ccncc3)n2)c1,inactive,inactive,
N#Cc1cccc(-c2cn(-c3cccnc3)nn2)c1,inactive,inactive,
N#Cc1cccc(-n2nnc(-c3cncc(Cl)c3)n2)c1,inactive,inactive,
N#Cc1ccc(-n2nnc(-c3cccnc3)n2)cc1,inactive,> 50%,pEC50 [3]: 5.66; Emax [4]: 0.96
N#Cc1cccc(-n2nnc(-c3ccccc3)n2)c1,inactive,inactive,
N#Cc1cccc(-n2cc(-c3cccnc3)nn2)c1,inactive,inactive,
c1cncc(-c2nnn(-c3cccnc3)n2)c1,inactive,> 50%,pEC50 [3]: 6.15; Emax [4]: 1.9
Fc1ccc(-n2nnc(-c3cccnc3)n2)c(F)c1,inactive,inactive,

# Second part, led by results:
Activity [1],Activity [2],Compound,also measured
inactive,inactive,FC(F)(F)c1cccc(-c2nc(-c3cccnc3)no2)c1,
inactive,inactive,COc1cccc(-c2nc(-c3cccnc3)no2)c1,
inactive,inactive,C[n+]1cccc(-c2noc(-c3cccc(C#N)c3)n2)c1,
inactive,inactive,Fc1cccc(-c2nc(-c3cccnc3)no2)c1,
inactive,inactive,N#Cc1cccc(-c2nc(-c3ccncc3)no2)c1,
inactive,> 50%,c1cncc(-c2noc(-c3cccnc3)n2)c1,pEC50 [3]: 6.00; Emax [4]: 0.98
inactive,inactive,N#Cc1cccc(-c2nc(-c3ccccn3)no2)c1,
inactive,inactive,FC(F)(F)Oc1cccc(-c2nc(-c3cccnc3)no2)c1,
inactive,inactive,Fc1cccc(-c2nc(-c3cccnc3)no2)c1F,
inactive,> 50%,O=[N+]([O-])c1ccc(-c2nc(-c3cccnc3)no2)cc1,pEC50 [3]: 5.77; Emax [4]: 0.81
inactive,inactive,Brc1cccc(-n2nnc(-c3cccnc3)n2)c1,
inactive,inactive,c1ccc(-c2nc(-c3cccnc3)no2)cc1,
inactive,inactive,Clc1ccc(-c2nc(-c3cccnc3)no2)cc1,
inactive,inactive,O=[N+]([O-])c1ccccc1-c1nc(-c2cccnc2)no1,
inactive,inactive,NC(=O)c1cccc(-n2nnc(-c3cccnc3)n2)c1,
inactive,> 50%,Fc1ccc(-c2nc(-c3cccnc3)no2)cc1F,pEC50 [3]: 5.89; Emax [4]: 1.2
inactive,inactive,COc1cc(OC)cc(-n2nnc(-c3cccnc3)n2)c1,
inactive,> 50%,O=[N+]([O-])c1cccc(-c2nc(-c3cccnc3)no2)c1,pEC50 [3]: 6.16; Emax [4]: 1.2
inactive,> 50%,N#Cc1cccc(-n2nnc(-c3cccnc3)n2)c1,F (Mus musculus [5]): 100%; Activity [6]: Active; half-life [7]: 54 min; pEC50 [3]: 5.70; Activity [8]: inactive; Activity [9]: inactive; Vd (Mus musculus [10]): 2.7 L/kg; Cmax [11]: 4.1 µM; concentration at 2 h [12]: 4.4 µM; Activity [13]: inactive; AUC (Mus musculus [14]): 21 µM·h; Activity [15]: inactive; concentration at 2 h [16]: 11 µM; Emax [4]: 2.5
inactive,inactive,COc1ccc(OC)c(-n2nnc(-c3cccnc3)n2)c1,
inactive,inactive,N#Cc1cccc(-c2nnc(-c3cccnc3)[nH]2)c1,
inactive,inactive,N#Cc1cccc(-n2cnc(-c3cccnc3)n2)c1,
inactive,inactive,N#Cc1cccc(-c2nc(-c3ccccc3)no2)c1,
inactive,inactive,Clc1ccccc1-c1nc(-c2cccnc2)no1,
inactive,> 50%,N#Cc1cccc(-c2nc(-c3cccnc3)no2)c1,Activity [6]: Active; pEC50 [3]: 6.10; Activity [8]: inactive; Activity [9]: inactive; pEC50 [17]: 6.00; Activity [13]: inactive; Activity [15]: inactive
